Hits are enriched below; roughly 4.6% of the tested compounds scored in any of these assays.
CHO parental Ca: signal in parental CHO cells, OX1R antagonist counter-screen; parental CHO-K1, ATP-induced calcium, Fluo-8 fluorescence; inhibition, % at 5.6 µM; 0.63% of 330,000 active;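 active means inhibition above that plate's mean sample inhibition plus 3 SD, cut at about 26% in these data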
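Test system: untransfected parental CHO cell line; also added: ATP stimulus; dosing: 5.6 µM, single dose; signal: calcium-sensitive Fluo-8 fluorescence; measure: percent inhibition of ATP-evoked calcium rise, normalized to controls; benchmarks: low control ATP plus DMSO, high control DMSO only; replication: one well per compound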
TAAR1 ag: agonists of human TAAR1; CHO RD-HGA16 TAAR1, Fluo-8 calcium fluorescence; vehicle wells 0%, saturating PEA agonist 100%; activation, % at 3 µM; 0.99% of 360,000 active; AID 624467;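 active means activation above the mean activation of all test compounds in the run plus 3 SD, cut at about 38% in these data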
Target sequence (Q96RJ0 whole entry, looked up): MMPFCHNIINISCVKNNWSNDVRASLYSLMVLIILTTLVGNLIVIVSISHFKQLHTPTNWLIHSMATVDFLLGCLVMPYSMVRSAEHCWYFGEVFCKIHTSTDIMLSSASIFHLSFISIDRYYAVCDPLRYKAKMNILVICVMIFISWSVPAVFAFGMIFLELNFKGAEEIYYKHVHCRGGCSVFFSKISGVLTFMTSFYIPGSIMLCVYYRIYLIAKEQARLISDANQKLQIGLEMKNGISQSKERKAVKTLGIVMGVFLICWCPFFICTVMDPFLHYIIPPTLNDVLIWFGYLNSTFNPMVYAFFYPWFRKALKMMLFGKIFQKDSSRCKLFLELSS
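test system = CHO RD-HGA16 cells carrying human TAAR1 plus Gα16 | schedule = 17-24 h seeding, 75 min 37 °C dye, 30 min RT | compound dosing = 3 µM single concentration | control set = DMSO and PEA EC100 | replicates = n 1 | signal = Fluo-8 fluorescence, 5 s baseline then 140 s kinetic read | measure = percent activation vs PEA EC100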
OX1R antag-1: antagonists of human orexin 1 receptor (OX1R); AID 485270; O43613; OX1R-expressing cells, FRET antagonist read-out; inhibition, % at 6.6 µM; 1.8% of 330,000 active; in the data active means inhibition mostly above about 38%, no sharp cut-off; inactive means mostly below about 40%
TAAR1 antagonist: human TAAR1 antagonism; inhibition, % at 3 µM; Q96RJ0; 1.5% of 360,000 active; CHO RD-HGA16 TAAR1, Fluo-8 calcium fluorescence, antagonist;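 active means inhibition above a per-plate cutoff, the mean inhibition of test compounds on that plate plus 3 SD, cut at about 49% in these data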
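Material: RD-HGA16 CHO cells with stable hTAAR1 and Gα16; Dosing: single nominal final test compound concentration of 3 µM; Schedule: seeding 17-24 h prior, 75-min 37 °C, 30-min RT dye loading; Detection: kinetic Fluo-8 calcium fluorescence measurement; Measure: % inhibition from peak post-agonist over basal fluorescence ratio; Benchmarks: vehicle and agonist controls.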
GPR7 antagonist: blocks human GPR7 receptor signaling; P48145; AID 1861; 1.1% of 290,000 active; GPR7-expressing cells, fluorescence antagonist assay; inhibition, % at 4.4 µM; in the data active means inhibition above about 16%, passing the limit was not always enough;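 further: cells stimulated with the agonist NPW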
Target sequence (P48145 whole entry, looked up): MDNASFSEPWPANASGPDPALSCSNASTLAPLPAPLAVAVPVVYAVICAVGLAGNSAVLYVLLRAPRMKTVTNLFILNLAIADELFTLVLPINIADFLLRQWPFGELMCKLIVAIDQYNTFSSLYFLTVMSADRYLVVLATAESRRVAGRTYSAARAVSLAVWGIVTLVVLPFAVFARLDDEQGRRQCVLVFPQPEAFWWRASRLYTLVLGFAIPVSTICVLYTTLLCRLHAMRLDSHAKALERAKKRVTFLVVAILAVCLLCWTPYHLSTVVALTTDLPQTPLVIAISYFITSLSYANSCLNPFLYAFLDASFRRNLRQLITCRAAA
OX1R antag-2: human HCRTR1 antagonism | O43613 | CHO/OX1R cells, Fluo-8 calcium fluorescence, orexin A | inhibition, % at 5 µM | 0.43% of 330,000 active | AID 434989;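 active means inhibition above its plate's threshold, mean inhibition of all tested compounds on the plate plus 3 SD, cut at about 37% in these data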
OX1R HTRF conf: OX1R (human) antagonism, HTRF confirmed. OX1R-expressing cells, HTRF antagonist assay. shares compounds with OX1R antag-1. 49% of 1,800 active. inhibition, % at 6.6 µM. AID 492964; in the data active means inhibition above about 55%;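 further: CHO cells expressing OX1R stimulated with orexin A at about EC80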
CHO-K1 HTRF cnt: signal in parental CHO-K1 cells, OX1R antagonist counter-screen; shares compounds with OX1R antag-1; HTRF counterscreen; inhibition, % at 6.6 µM; 48% of 1,800 active; in the data active means inhibition above about 17%
Of the large screens only hits and unclear results are named; the others gave an inactive call (follow-up assays come after a bar, where shown).

COc1cc(OC)c2cc(C(=O)N/N=C/c3cccc(OC)c3O)[nH]c2c1	OX1R antag-1 77 | OX1R HTRF conf 72 | CHO-K1 HTRF cnt inactive
CCOn1c(=O)c(-c2ccc(OC)cc2)[n+]([O-])c2ccccc21	OX1R antag-1 121 | OX1R HTRF conf inactive | CHO-K1 HTRF cnt 38
COc1ccc([C@@H]2CC=C(C(=O)O)[C@H](c3ccccc3)N2S(=O)(=O)c2ccccc2C)cc1	OX1R antag-1 78 (no result: GPR7 antagonist) | OX1R HTRF conf 55 | CHO-K1 HTRF cnt inactive
C/C=N/NC(=O)c1cc(Br)ccc1O	OX1R antag-1 77 | OX1R HTRF conf inactive | CHO-K1 HTRF cnt inactive
COc1cccc(-c2c(C(=O)N/N=C/C3CC=CCC3)nnn2-c2nonc2N)c1 (centres undefined)	none
CN1CCN(C(=O)Nc2ccccc2)CC1	OX1R antag-1 92 | OX1R HTRF conf inactive | CHO-K1 HTRF cnt inactive
Cc1ccc(S(=O)(=O)N2[C@H](CC(=O)c3ccc(Cl)c(Cl)c3)OC[C@@H]2C(C)C)cc1	none (no result: CHO parental Ca, OX1R antag-1, GPR7 antagonist, OX1R antag-2)
Fc1ccc(NC(=S)Nc2cccnc2)c(Cl)c1	OX1R antag-1 98 | OX1R HTRF conf inactive | CHO-K1 HTRF cnt inactive
O=C(NC(=S)Nn1cnnc1)c1ccc(F)cc1Cl	none
Cc1cc(OCC(=O)NCCc2c[nH]c3ccccc23)c2c(C)c(C)c(=O)oc2c1	OX1R antag-1 86 | OX1R HTRF conf inactive | CHO-K1 HTRF cnt inactive
CCOC(=O)c1ccc(Nc2nc(-c3cccnc3)nc3ccccc23)cc1	OX1R antag-1 78, TAAR1 antagonist 56 | OX1R HTRF conf inactive | CHO-K1 HTRF cnt inactive
O=C(Nc1ccc2nsnc2c1)N1CCCCCC1	OX1R antag-1 87 | OX1R HTRF conf inactive | CHO-K1 HTRF cnt 27
O=C(Nc1c[nH]c(=O)[nH]c1=O)c1ccc([N+](=O)[O-])cc1	OX1R antag-1 138 | OX1R HTRF conf inactive | CHO-K1 HTRF cnt 72
COc1ccc2nc(NC(=O)C3CCCN3S(=O)(=O)c3ccc(C)cc3)sc2c1 (centres undefined)	OX1R antag-1 80 | OX1R HTRF conf inactive | CHO-K1 HTRF cnt inactive
O=C(N/N=C/c1c[nH]c2ccccc12)c1ccccc1	none
O=C(NCc1cccnc1)C1CCCN(S(=O)(=O)c2cccc3nsnc23)C1 (centres undefined)	OX1R antag-1 89 | OX1R HTRF conf inactive | CHO-K1 HTRF cnt 32
COc1ccc(OCC(=O)OCC(=O)Nc2cc(S(=O)(=O)N3CCOCC3)ccc2Cl)cc1	none (no result: GPR7 antagonist)
Cc1ccc(-c2nc3cc(N)ccc3o2)c(C)c1	none
COCCCN1C(=O)C(CC(=O)NCCc2ccccn2)CC(C(=O)N2CCCCCC2)=C1C (centres undefined)	none (no result: CHO parental Ca, OX1R antag-1, GPR7 antagonist, OX1R antag-2)
O=C(CC1C(=O)Nc2ccccc2N1CC(=O)N1CCCC1)Nc1ccc(Br)cc1 (centres undefined)	none (no result: GPR7 antagonist)
CCCC(CNC(C)=O)(C1=CCCCC1)c1ccccc1 (centres undefined)	none (no result: CHO parental Ca, OX1R antag-1, GPR7 antagonist, OX1R antag-2)
CN(C)CCCNc1ncnc2scc(-c3ccccc3)c12	none
CCn1cc(C(=O)NCC2CCCO2)c2cc(OC)c(OC)cc2c1=O (centres undefined)	none
CC(C)C(O)(C#CCN1CCCCC1)C(C)C	none
O=C(Nc1ccccc1)[C@@H]1CC=C[C@@H]2CCN(Cc3ccccc3)C(=O)[C@@H]21	OX1R antag-1 83 (no result: GPR7 antagonist) | OX1R HTRF conf 86 | CHO-K1 HTRF cnt inactive
CCn1c(/C=C2/C(=O)N(C)c3ccccc32)nc2ccccc2c1=O	OX1R antag-1 86 | OX1R HTRF conf inactive | CHO-K1 HTRF cnt inactive
COc1ccc(/C=N/OC(=O)Nc2ccccc2OC)cc1	none
O=C1C(=O)c2ccccc2C([O-])=C1[n+]1ccccc1	OX1R antag-1 171 | OX1R HTRF conf 60 | CHO-K1 HTRF cnt 108
CCOn1c(=O)c(-c2ccc(OC)c(OC)c2)[n+]([O-])c2ccccc21	OX1R antag-1 103 | OX1R HTRF conf inactive | CHO-K1 HTRF cnt 37
Cc1c(NC(=O)C(C)OC(=O)c2ccc([N+](=O)[O-])s2)c(=O)n(-c2ccccc2)n1C (centres undefined)	OX1R antag-1 118 | OX1R HTRF conf 71 | CHO-K1 HTRF cnt 81
NC(=O)c1c(NC(=O)c2ccccc2Cl)sc2c1CCC2	none
O=[N+]([O-])c1ccc(S(=O)(=O)N(CCCN2CCOCC2)Cc2cccs2)cc1	OX1R antag-1 86 | OX1R HTRF conf inactive | CHO-K1 HTRF cnt 43
N#Cc1ccc(C(=O)NC2CCCCCCC2)cc1	none
O=C(CCS(=O)(=O)c1cccc2nonc12)N1CCN(c2ccc(F)cc2)CC1	OX1R antag-1 97 | OX1R HTRF conf inactive | CHO-K1 HTRF cnt 24
CCn1cc(CN(C)C(=O)/C=C/c2ccc([N+](=O)[O-])cc2)c(C)n1	OX1R antag-1 92 | OX1R HTRF conf inactive | CHO-K1 HTRF cnt 35
Nc1ccc(S(=O)(=O)NN=Cc2ccccc2[N+](=O)[O-])cc1	none (no result: CHO parental Ca, OX1R antag-1, GPR7 antagonist, OX1R antag-2)
O=C(C1CCCCC1)N1CCN=C1SCc1cccnc1	none
Cc1ccc(-c2cc(N)n(Cc3ccc(Cl)cc3)n2)cc1	none
O=C(OCC(=O)N1CCC(Cc2ccccc2)CC1)c1cc(Cl)ccc1O	none (no result: GPR7 antagonist)
Nc1ccc2oc(-c3cccc4ccccc34)nc2c1	OX1R antag-1 82 | OX1R HTRF conf 68 | CHO-K1 HTRF cnt inactive
O=c1[nH]c2ccc(Cl)cc2c(-c2ccccc2)c1[N+](=O)[O-]	OX1R antag-1 81 | OX1R HTRF conf 75 | CHO-K1 HTRF cnt inactive
c1cncc(-c2nnc(-c3cccnc3)nn2)c1	OX1R antag-1 88 | OX1R HTRF conf inactive | CHO-K1 HTRF cnt 28
O=C1Nc2c(Cl)cc(Cl)cc2C12Nc1ccccc1S2 (centres undefined)	none (no result: CHO parental Ca, OX1R antag-1, GPR7 antagonist, OX1R antag-2)
COc1ccc([C@@H]2CC=C(C(=O)O)[C@H](c3cccc(Cl)c3)N2S(=O)(=O)c2ccc(C)cc2)cc1OC	OX1R antag-1 77 (no result: GPR7 antagonist) | OX1R HTRF conf 84 | CHO-K1 HTRF cnt inactive
C[C@@H]1CN([C@@H](C)CO)C(=O)CCCn2nncc2CO[C@H]1CN(C)C(=O)c1ccccc1	none (no result: CHO parental Ca, OX1R antag-1, GPR7 antagonist, OX1R antag-2)
S=C(Nc1ccccc1Cl)NC1CCN(Cc2ccccc2)CC1	none
O=C1NC(=S)N/C1=C/c1cccc([N+](=O)[O-])c1	OX1R antag-1 93 | OX1R HTRF conf inactive | CHO-K1 HTRF cnt 40
COc1cccc(C(=O)NCC(=O)N/N=C/c2c(C)[nH]c3ccccc23)c1	none
COc1cccc2cc(-c3cn4ccc(C)cc4n3)c(=O)oc12	OX1R antag-1 86 | OX1R HTRF conf 91 | CHO-K1 HTRF cnt inactive
C=CCNCCOCCOc1ccc(Cl)cc1C(C)(C)C	none
Cc1ccc(S(=O)(=O)N2[C@@H](CO)CO[C@H]2CC(=O)c2ccccc2)cc1	none (no result: CHO parental Ca, OX1R antag-1, GPR7 antagonist, OX1R antag-2)
Cc1ccccc1Cn1c(O)c(N=NC(=S)Nc2ccccc2F)c2ccccc21	none
